ChEMBL document CHEMBL3822425, “Isatin Derived Spirocyclic Analogues with α-Methylene-γ-butyrolactone as Anticancer Agents: A Structure-Activity Relationship Study” (J Med Chem, 2016)
Activity calls are given as the source filed them. The calls are words filed in the database; no cut-off is given here.

Tests used:
[1] = test system: A2780; experiment: Cytotoxicity against human A2780 cells assessed as cell growth inhibition after 3 days by presto blue dye based plate reader method; type: functional; settings: A2780, 72 h
Procedure, shortened: (§1)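 Cells in DMEM high glucose/10% FBS (A2780 in RPMI/10% FBS), 4,000 per well, overnight, then 40 to 0.039 µM or vehicle, 24, 48, 72 h at 37°C, 5% CO2; PrestoBlue 15 min, fluorescence 560ex/590em; growth as 100×[(T−Tz)/(C−Tz)] per NCI algorithm.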

[2] = test system: A549; experiment: Inhibition of TNFalpha-induced IKKbeta-mediated NF-kappaB activity in human A549 cells at 10 uM after 2 hrs followed by TNFalpha addition for 7 hrs by ONE-Glo Luciferase reporter based luminescence assay; type: cell-based
Procedure, shortened: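 A549 luciferase cells grown 5 passages without TNFα then 2 passages with or without 5 ng/mL TNFα; 50,000 per well overnight; 10 µM compound 2 h; then 20 ng/mL TNFα 7 h; PrestoBlue 10 min (560ex/590em) viability; ONE-Glo 10 min, luminescence 1000 ms.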

[3] = test system: MDA-MB-231; experiment: Cytotoxicity against human MDA-MB-231 cells assessed as cell growth inhibition after 3 days by presto blue dye based plate reader method; type: functional; procedure, shortened: as §1
[4] = Cytotoxicity against human MIAPaCa2 cells assessed as cell growth inhibition after 3 days by presto blue dye based plate reader method; type: functional; settings: MIA PaCa-2, 72 h; procedure, shortened: as §1
[5] = test system: HeLa; experiment: Cytotoxicity against human HeLa cells expressing GFP assessed as cell growth inhibition after 3 days by presto blue dye based plate reader method; type: functional; settings: 72 h; procedure, shortened: as §1
[6] = test system: A549; experiment: Inhibition of TNFalpha-induced IKKbeta-mediated NF-kappaB activity in human A549 cells at 10 uM after 2 hrs followed by TNFalpha addition for 7 hrs by ONE-Glo Luciferase reporter based luminescence assay
[7] = test system: SW480; experiment: Cytotoxicity against human SW480 cells assessed as cell growth inhibition after 3 days by presto blue dye based plate reader method; type: functional; settings: SW480, 72 h
[8] = biological target: T1, Inhibitor of nuclear factor kappa-B kinase subunit beta (Homo sapiens) (UniProt O14920); experiment: Covalent inhibition of IKKbeta (unknown origin) at 10 uM after 1 hr by rhodamine azide dye based SDS-PAGE method
T1 sequence (whole entry): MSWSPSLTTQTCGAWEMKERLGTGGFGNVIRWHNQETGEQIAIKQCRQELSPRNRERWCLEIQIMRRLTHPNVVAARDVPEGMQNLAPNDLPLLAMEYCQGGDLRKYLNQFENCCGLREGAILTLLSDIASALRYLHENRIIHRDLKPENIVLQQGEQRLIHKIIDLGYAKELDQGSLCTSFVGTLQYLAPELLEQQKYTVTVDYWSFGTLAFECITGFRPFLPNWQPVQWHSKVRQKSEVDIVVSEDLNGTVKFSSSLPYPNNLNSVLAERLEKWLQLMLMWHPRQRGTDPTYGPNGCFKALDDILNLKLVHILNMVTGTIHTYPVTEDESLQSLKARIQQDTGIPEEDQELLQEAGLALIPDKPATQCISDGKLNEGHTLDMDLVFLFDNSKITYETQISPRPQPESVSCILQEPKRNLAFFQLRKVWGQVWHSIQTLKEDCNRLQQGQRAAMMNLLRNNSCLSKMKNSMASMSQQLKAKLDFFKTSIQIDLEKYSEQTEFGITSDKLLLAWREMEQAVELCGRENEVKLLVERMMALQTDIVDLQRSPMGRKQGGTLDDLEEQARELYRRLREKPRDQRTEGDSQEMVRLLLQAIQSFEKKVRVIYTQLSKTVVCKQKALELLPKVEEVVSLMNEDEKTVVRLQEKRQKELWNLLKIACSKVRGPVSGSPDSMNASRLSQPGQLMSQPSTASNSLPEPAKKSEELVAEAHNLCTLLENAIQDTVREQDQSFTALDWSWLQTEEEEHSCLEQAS
Procedure, shortened: (§2)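 Purified IKKβ or p65 (250 ng in 200 µL) incubated 1 h with 10 µM alkyne probe; click reaction 1 h with 0.1 mM 5-TAMRA azide, 1 mM TCEP, 1 mM CuSO4, 0.1 mM TBTA; methanol precipitation, pellet in SDS buffer, 4-20% SDS-PAGE, fluorescence gel scanning.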

[9] = species on record: Homo sapiens; experiment: Covalent inhibition of C-terminus truncated NF-kappaB p65 L15V/P180S/F309S/A439V/V462M mutant (unknown origin) at 10 uM after 1 hr by rhodamine azide dye based SDS-PAGE method; procedure, shortened: as §2
[10] = biological target: T1, Inhibitor of nuclear factor kappa-B kinase subunit beta (Homo sapiens); experiment: Inhibition of IKKbeta in human MDA-MB-231 cells assessed as reduction in IkappaBalpha phosphorylation by Western blot analysis; type: cell-based
Procedure, shortened: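 MDA-MB-231 cytoplasmic fractions: swelling 30 min on ice in HEPES/KCl/EDTA/DTT buffer with inhibitors, 1.25% NP-40, centrifuged; lysates on 4-20% gels, PVDF, anti-phospho-IκBα and anti-IκBα, tubulin or GAPDH loading control, ECL detection.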

[11] = biological target: T2, serum albumin (Homo sapiens, UniProt P02768); experiment: Binding affinity to human serum albumin assessed as half life by HPLC analysis; type: ADME
T2 sequence (P02768 whole entry): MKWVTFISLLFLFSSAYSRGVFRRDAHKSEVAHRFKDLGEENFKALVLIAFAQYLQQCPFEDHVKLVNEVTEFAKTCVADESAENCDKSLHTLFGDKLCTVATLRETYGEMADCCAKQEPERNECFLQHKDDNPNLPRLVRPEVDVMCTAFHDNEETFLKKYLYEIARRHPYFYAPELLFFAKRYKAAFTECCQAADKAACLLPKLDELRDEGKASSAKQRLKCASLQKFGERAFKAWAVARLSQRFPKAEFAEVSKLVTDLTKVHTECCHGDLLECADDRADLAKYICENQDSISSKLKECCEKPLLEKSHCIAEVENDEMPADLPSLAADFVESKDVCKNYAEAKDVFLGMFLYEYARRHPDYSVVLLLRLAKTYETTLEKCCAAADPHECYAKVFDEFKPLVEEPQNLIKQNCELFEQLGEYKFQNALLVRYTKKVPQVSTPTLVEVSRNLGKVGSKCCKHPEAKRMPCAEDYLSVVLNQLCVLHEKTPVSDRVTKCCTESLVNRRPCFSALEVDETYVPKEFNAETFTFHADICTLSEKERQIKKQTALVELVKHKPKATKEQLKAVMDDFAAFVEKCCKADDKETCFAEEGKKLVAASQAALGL

[12] = biological target: T2, serum albumin; experiment: Binding affinity to human serum albumin assessed as half life by MS analysis; type: ADME
[13] = test system: HeLa; experiment: Induction of apoptosis in human HeLa cells assessed as PARP cleavage after 24 to 48 hrs by Western blot analysis; type: functional, cell-based
Procedure, shortened: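 Cells collected with media and trypsinized pellet combined, lysed in RIPA buffer (pH 8.0), 4-20% SDS-PAGE, Western blot with anti-PARP to detect cleavage; HeLa timepoint 48 h.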

[14] = biological target: T1, Inhibitor of nuclear factor kappa-B kinase subunit beta (Homo sapiens); experiment: Inhibition of IKKbeta in human MIAPaCa2 cells assessed as reduction in IkappaBalpha phosphorylation at 10 to 20 uM by Western blot analysis; type: cell-based; settings: MIA PaCa-2
[15] = test system: MDA-MB-231; experiment: Cytotoxicity against human MDA-MB-231 cells assessed as cell growth inhibition at 0.039 to 40 uM by presto blue dye based plate reader method; type: functional
[16] = test system: HeLa; experiment: Anticlonogenic activity against human HeLa cells assessed as inhibition of colony formation after 2 to 7 days by crystal violet staining; type: functional, cell-based
Procedure, shortened: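 HeLa cells seeded at 500-1000 per well, grown 24 h, drug-treated 48 h at 37°C (DMSO control), then fresh medium for 7 days; methanol fixed 15 min, 0.1% crystal violet 30 min at room temperature, colonies over 50 cells counted.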

C=C1CC2(OC1=O)C(=O)N(C)c1ccccc12 (stereo not drawn)
EC50 [1]: 3.9 µM

C=C1CC2(OC1=O)C(=O)Nc1ccc(OC)cc12 (stereo not drawn)
EC50 [1]: 3.1 µM

C=C1CC(c2ccc(OC)c(OC)c2)OC1=O (stereo not drawn)
inhibition [2]: 25%

NC(=O)Nc1sc(-c2ccc(F)cc2)cc1C(N)=O
growth inhibition (GI) [3]: Active

N#Cc1c(C2CCNCC2)cc(-c2c(O)cccc2OCC2CC2)nc1N
growth inhibition (GI) [3]: Active

C=C1CC2(OC1=O)C(=O)N(Cc1ccccc1)c1ccccc12 (stereo not drawn)
EC50 [1]: 2.7 µM

C=C1CC(c2ccc(C3CC(=C)C(=O)O3)cc2)OC1=O (stereo not drawn)
inhibition [2]: Active

C=C1CC2(OC1=O)C(=O)Nc1c([N+](=O)[O-])cc(Br)cc12 (stereo not drawn)
EC50 [1]: 2 µM

C/C1=C\CC[C@@]2(C)O[C@H]2[C@H]2OC(=O)C(C)[C@@H]2CC1 (stereo partly drawn)
IC50 [4]: 84.3 µM | EC50 [1]: > 100 µM | IC50 [5]: 66.1 µM | inhibition [6]: 20% | IC50 [7]: > 100 µM

C=C1CC2(OC1=O)C(=O)Nc1ccc(I)cc12 (stereo not drawn)
EC50 [1]: 2.2 µM

C#CCCN1C(=O)C2(CC(=C)C(=O)O2)c2ccccc21 (stereo not drawn)
EC50 [1]: 5.5 µM | inhibition [2]: 75% | inhibition [8]: Active | inhibition [9]: Active

C=C(CC1(O)C(=O)Nc2ccccc21)C(=O)OC (stereo not drawn)
inhibition [6]: Active | inhibition [10]: Active

C=C1CC(c2ccc(OC)cc2)OC1=O (stereo not drawn)
inhibition [2]: 25%

C=C1CC(c2ccc(F)cc2)OC1=O (stereo not drawn)
inhibition [2]: 25%

C=C1CC(c2ccccc2)OC1=O (stereo not drawn)
inhibition [2]: 25%

C=C1CC(c2c(OCc3ccccc3)ccc3ccccc23)OC1=O (stereo not drawn)
inhibition [2]: < 25%

C=C1CC(c2ccc(OCc3ccccc3)cc2)OC1=O (stereo not drawn)
inhibition [2]: 25%

C=C1CC(c2c(OC)ccc3ccccc23)OC1=O (stereo not drawn)
inhibition [2]: Active

O=C(Nc1ccc(Br)cc1)Nc1ccc2nc(-c3ccco3)c(-c3ccco3)nc2c1
growth inhibition (GI) [3]: Active

C=C1CC(c2cccc(OC)c2)OC1=O (stereo not drawn)
inhibition [2]: 25%

C=C1C(=O)O[C@@H]2C3O[C@]3(C)CC/C=C(\C)CC[C@@H]12 (stereo partly drawn)
IC50 [4]: 9.8 µM | EC50 [1]: 12.9 µM | IC50 [5]: 5.7 µM | inhibition [6]: > 95% | half-life [11]: 66 min | half-life [12]: 37 min | IC50 [7]: 15.3 µM

C=C1CC(c2ccccn2)OC1=O (stereo not drawn)
inhibition [2]: < 25%

C=C1CC(c2cccc(OCc3ccccc3)c2)OC1=O (stereo not drawn)
inhibition [2]: 25%

C=C1CC(c2cccc(C(F)(F)F)c2)OC1=O (stereo not drawn)
inhibition [2]: 25%

C=C1CC(c2ccc(OC)c(OCc3ccccc3)c2)OC1=O (stereo not drawn)
inhibition [2]: 25%

CC1CC2(OC1=O)C(=O)Nc1ccccc12 (stereo not drawn)
Activity [13]: inactive | growth inhibition (GI) [3]: inactive | inhibition [6]: 5% | inhibition [10]: inactive | inhibition [14]: inactive | growth inhibition (GI) [15]: inactive | inhibition [16]: inactive

C=C1CC(c2cccc(Br)n2)OC1=O (stereo not drawn)
inhibition [2]: 50%

C=C1CC(c2cccc3ccccc23)OC1=O (stereo not drawn)
inhibition [2]: 50%

C=C1C(=O)OC2(C(=O)Nc3ccccc32)C1c1ccccc1 (stereo not drawn)
EC50 [1]: 3.8 µM

C=CC(=O)N1CCC[C@@H](n2nc(-c3ccc(Oc4ccccc4)cc3)c3c(N)ncnc32)C1 [IBRUTINIB]
IC50 [4]: 16.6 µM | EC50 [1]: 20.1 µM | IC50 [5]: 16.8 µM | IC50 [7]: 25.6 µM

Cc1ccc(C)c2c1NC(=O)C21CC(C)C(=O)O1 (stereo not drawn)
IC50 [4]: > 100 µM | EC50 [1]: > 100 µM | IC50 [5]: > 100 µM | IC50 [7]: > 100 µM

C=C1CC(c2ccc3ccccc3c2)OC1=O (stereo not drawn)
inhibition [2]: 50%

C=C1CC(c2ccnc3ccccc23)OC1=O (stereo not drawn)
inhibition [2]: inactive

CCC(=O)N1CCC[C@@H](n2nc(-c3ccc(Oc4ccccc4)cc3)c3c(N)ncnc32)C1
IC50 [4]: 8.2 µM | EC50 [1]: 15.2 µM | IC50 [5]: 15.1 µM | IC50 [7]: 13.4 µM
